LMPTP inh: LMPTP phosphatase inhibitors, primary screen, biochemical, fluorescence intensity, uHTS. Low molecular weight phosphotyrosine protein phosphatase (Homo sapiens), P24666. recombinant LMPTP-A, OMFP fluorogenic substrate. inhibition, % at 20 µM. 360,000 compounds, 0.22% hits;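 active = compounds that cut the enzyme signal by at least half of the control window in the single-dose screen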;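 also: plate controls were DMSO wells with enzyme plus substrate for no effect and substrate without enzyme for full effect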
Target sequence (P24666 whole entry, looked up): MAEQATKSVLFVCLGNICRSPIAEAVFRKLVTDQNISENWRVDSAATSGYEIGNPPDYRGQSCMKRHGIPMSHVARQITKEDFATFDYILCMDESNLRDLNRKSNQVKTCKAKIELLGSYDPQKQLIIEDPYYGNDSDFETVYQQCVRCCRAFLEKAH
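Buffer or medium: Bis-Tris pH 6.0, DTT, detergent; Assay system: LMPTP-A enzyme; Quantity: 0.625 nM enzyme; Detection: endpoint fluorescence intensity; Times: 50 min dark incubation at room temperature; Controls: substrate-only low control, DMSO enzyme-plus-substrate high control; Doses: single 20 µM dose; Read-out: percent inhibition versus substrate-only and uninhibited controls; Reagent: 400 µM OMFP.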
SUMO1 PPI mod: modulators of SUMO1 protein-protein interactions, primary screen, biochemical, uHTS; Small ubiquitin-related modifier 1 (Homo sapiens), P63165; SUMO1 binding to a labelled peptide, TR-FRET, 1 h; inhibition, % at 20 µM; 360,000 compounds, 0.33% hits; in the data active = inhibition above about 37%
Target sequence (P63165 whole entry, looked up): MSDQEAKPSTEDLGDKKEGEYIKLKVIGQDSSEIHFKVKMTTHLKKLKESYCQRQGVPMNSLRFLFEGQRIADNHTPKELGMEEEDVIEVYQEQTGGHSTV
STEP block: STEP phosphatase inhibitors, primary screen, biochemical, fluorescence intensity, uHTS. AID 588621, 2011. 360,000 compounds, 0.25% hits. recombinant STEP, OMFP fluorogenic substrate. inhibition, % at 20 µM;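 active = inhibition at 20 µM, scaled per plate between control wells, above about 37%, limit read from the data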;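 also: 0% = DMSO with enzyme and substrate and 100% = substrate only without enzyme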
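Test system: STEP tyrosine phosphatase / Reagent: OMFP at 25 µM / Doses: 20 µM, 1% DMSO / Read-out: percent inhibition scaled to no-enzyme and uninhibited-enzyme controls, plate-pattern corrected / Detection: FITC-channel fluorescence of OMFP product / Medium: Bis-Tris buffer pH 6.0, 2.5 mM DTT, 0.005% Tween 20 / Schedule: 20 min at room temperature, dark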
DNMT1 inh: human DNMT1 methyltransferase inhibitors, primary screen, biochemical, molecular beacon, fluorescence, HinP1I cleavage, uHTS | DNA (cytosine-5)-methyltransferase 1 (Homo sapiens), P26358 | inhibition (reported as % activation of signal), % at 10 µM | 360,000 compounds, 0.83% hits; in the data active = inhibition above about 50%
Rpn11 inh: Rpn11 (PSMD14) deubiquitinase inhibitors, primary screen, biochemical, fluorescence polarization, uHTS | 26S proteasome non-ATPase regulatory subunit 14 (Homo sapiens), O00487 | human 26S proteasome, Ub4-pepOG fluorescence polarization; 20S core pre-blocked with epoxomicin | inhibition, % at 20 µM | 360,000 compounds, 0.59% hits;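 active = inhibition at 20 µM, scaled to each plate's controls, above about 33%, limit read from the data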
Target sequence (O00487 whole entry, looked up): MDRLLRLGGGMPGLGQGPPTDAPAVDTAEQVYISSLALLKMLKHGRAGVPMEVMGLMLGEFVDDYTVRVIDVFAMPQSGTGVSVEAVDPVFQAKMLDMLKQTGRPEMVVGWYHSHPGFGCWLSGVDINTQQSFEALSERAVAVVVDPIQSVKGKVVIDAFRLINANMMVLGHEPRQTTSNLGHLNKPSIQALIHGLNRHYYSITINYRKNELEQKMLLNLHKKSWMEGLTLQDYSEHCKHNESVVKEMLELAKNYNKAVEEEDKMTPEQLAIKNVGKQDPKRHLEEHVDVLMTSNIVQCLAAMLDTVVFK
Scp-1 inhibitor: Scp-1 phosphatase inhibitors, primary screen, biochemical, colorimetric, uHTS | 340,000 compounds, 0.88% hits | Recombinant Scp1, phosphopeptide, malachite green phosphate absorbance | Carboxy-terminal domain RNA polymerase II polypeptide A small phosphatase 1 (Homo … | inhibition, % at 20 µM;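 active = inhibition above about 50% at 20 µM, limit read from the data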;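 also: plate controls were DMSO wells with enzyme for no effect and wells lacking enzyme for full effect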
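Test system – truncated SCP-1 phosphatase (76-261aa) · Reagent – Phosphorylated 17-residue peptide substrate · Incubation – 45 min room-temperature reaction, 5 min colour, 30 min stabiliser · Detection – colorimetric phosphate reagent with accelerator and stabiliser, absorbance at 630 nm · Measure – % inhibition at 20 µM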
Scp-1 conf: Scp-1 phosphatase inhibitors, retest, confirmation, biochemical, colorimetric, single concentration. 2,500 compounds, 61% hits. shares compounds with Scp-1 inhibitor. inhibition, % at 20 µM. recombinant SCP-1 catalytic domain, phosphate release, malachite green absorbance;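 also: plate controls were DMSO with enzyme for no effect and buffer wells lacking enzyme for full effect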
MG interference: colorimetric readout interference by compounds, confirmation, artefact control for Scp-1 inhibitor project, biochemical, single concentration. AID 540313, 2011. apparent inhibition (interference), % at 20 µM. shares compounds with Scp-1 inhibitor. Colorimetric interference counterscreen, malachite green absorbance 630 nm. 2,500 tested, under 10 active;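 also: compounds added after enzyme reaction finished so only phosphate colour detection is probed; plate controls were DMSO wells with completed Scp-1 reaction for no effect and substrate wells lacking enzyme for full effect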
Scp-1 Tm shift: Scp-1 binding by thermal shift, confirmation, orthogonal assay for Scp-1 inhibitor project, biophysical, differential scanning fluorimetry; shares compounds with Scp-1 inhibitor; Recombinant SCP1, Sypro Orange thermal shift Tm; thermal shift relative to vanadate control, % at 40 µM; 1,500 compounds, 25% hits; AID 540329, 2011;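 active = substances whose mean melting-temperature shift, as a percentage of the reference inhibitor's shift, reaches about 5.3%, limit read from the data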;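 also: 0% = Tm of DMSO wells and 100% = Tm with sodium orthovanadate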
* hit, by the source's call; / = no result shown. Sampled rows, rich in hits. Any-hit rate of the full collection: about 2.3%.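 The calls were made as follows, unless noted: active = inhibition of at least 30% at 20 µM; inactive = the rest.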

SMILES	LMPTP inh	SUMO1 PPI mod	STEP block	DNMT1 inh	Rpn11 inh	Scp-1 inhibitor	Scp-1 conf	MG interference	others
Cc1ccc(C)c(N2CCN(C(=O)c3ccc(CSc4nc5ccncc5[nH]4)cc3)CC2)c1	28	-2	0	-4	8	56*	-16	-4
O=C(Nc1ccc(-c2nc3ccccc3[nH]2)cc1)c1ccco1	3	6	12	-2	5	0	/	/
Cc1cccc(C)c1OCC(=O)Nc1cccc(-c2nnc(-c3ccccc3)o2)c1	1	3	3	-5	1	-8	/	/
Cc1nn(C)c2ncc(C(N)=O)c(Oc3ccc(Cl)cc3)c12	-1	4	0	4	5	-4	/	/
O=C(COC(=O)c1ccc[n+]([O-])c1)Nc1ccccc1OC(F)F	-1	-2	-2	2	3	-5	/	/
Nc1nc(NCCCN2CCOCC2)nc(Nc2ccccc2F)c1[N+](=O)[O-]	0	-20	-1	8	5	-4	/	/
CCCN1C(=O)/C(=C\C=C2/Sc3ccccc3N2CCO)SC1=S	7	-37	4	23	14	-4	/	/
CCC(Oc1ccccc1)C(=O)Nc1nc2c(s1)C(=O)CC(C)(C)C2 (stereo unspecified)	0	-5	1	1	6	-8	-9	-10
O=C(N/N=C/C=C/c1ccco1)C(O)c1ccccc1 (stereo unspecified)	-1	-2	-1	39	-7	62*	53*	-11	Scp-1 Tm shift=2
CCOc1ccc(NC(=O)C2CCCN2C(=O)Oc2ccccc2)cc1 (stereo unspecified)	-1	3	-1	1	0	54*	20	-8
CC(NC(=O)c1ccc(NC(=O)CC2SC(N3CCCC3)=NC2=O)cc1)c1ccc(F)cc1 (stereo unspecified)	-1	2	3	3	2	7	/	/
CSc1nc2n(n1)C(c1cccc(F)c1)C(C(=O)Nc1ccc(C)cc1C)=C(C)N2 (stereo unspecified)	-3	-1	-8	38	1	-12	/	/
Cn1c(=O)c(=O)n(C)c2cc(S(=O)(=O)N3CCCC3C(=O)NCc3cccnc3)ccc21 (stereo unspecified)	-1	5	2	2	4	-9	-7	-6
O=C(COC(=O)CNS(=O)(=O)c1ccc2ccccc2c1)Nc1ccccc1Sc1ccccc1	5	-2	0	-13	9	-18	/	/
Cc1ccc(-n2nnnc2SCC(=O)NNC(=O)c2ccc([N+](=O)[O-])cc2)cc1	31	-16	16	1	26	50*	41*	-11	Scp-1 Tm shift=0
Cc1cccc(NC(=O)CN2C(=O)S/C(=C\c3ccc(O)c([N+](=O)[O-])c3)C2=O)c1	8	-2	5	-4	-2	80*	77*	-4	Scp-1 Tm shift=26*
COc1ccc(CNC(=O)C2CCCN(S(=O)(=O)N3CCC(C)CC3)C2)c(OC)c1 (stereo unspecified)	1	-4	-1	-3	-12	69*	-14	-15
N#CCSc1ncnc2sc3c(c12)CCC3	34	19	1	48	5	68*	0	-23
COc1ccc(C(=O)O/N=C(\N)c2ccccn2)c(OC)c1	0	2	1	2	9	-4	/	/
O=C(NCCCNc1ccc(C(F)(F)F)cc1[N+](=O)[O-])c1ccc(F)cc1	2	-11	0	5	29	-1	/	/
Cc1cccc(C(=O)Oc2ccc(/C=N/NC(=O)c3cc(O)cc(O)c3)cc2)c1	12	31	63*	69*	-6	53*	60*	-9	Scp-1 Tm shift=3
C=CCn1c(COc2cc(C)ccc2C(C)C)nnc1SCC(=O)c1c(N)n(C)c(=O)n(C)c1=O	1	2	-2	15	-4	52*	11	-1
CCOC(=O)c1ccc(N2C(=O)c3n[nH]c(C)c3C2c2ccc(OC)c(OC)c2)cc1 (stereo unspecified)	-1	3	1	-5	-1	57*	-9	-4
COCc1nnc(NS(=O)(=O)c2ccc(OC)cc2)s1	-2	5	-3	5	0	-1	/	/
CC(C)c1cccc(-c2ccc3c(c2)S(=O)(=O)c2cccc(C(=O)NCc4ccco4)c2C3=O)c1	2	3	2	49	7	68*	49*	0	Scp-1 Tm shift=11*
SMILES	LMPTP inh	SUMO1 PPI mod	STEP block	DNMT1 inh	Rpn11 inh	Scp-1 inhibitor	Scp-1 conf	MG interference	others
CN(C)C(=O)CN1c2cccc3cccc(c23)S1(=O)=O	1	-3	2	-2	-2	-7	/	/
CON1C(=O)C(=O)N(OC)C(C)(C)C1C (stereo unspecified)	-2	-3	1	1	3	-4	/	/
COc1ccccc1C=NN1C(=O)CSC1=S	0	-3	-2	-31	40	0	/	/
C[C@H](CO)N1C[C@H](C)[C@@H](CN(C)S(=O)(=O)c2ccc(F)cc2)Oc2ccc(NC(=O)Nc3ccc4c(c3)OCO4)cc2C1=O	0	11	1	-12	0	53*	7	-11
Cc1cc(C(=O)Nc2cccc(C(=O)O)c2)c(C)o1	-1	0	-1	6	2	6	/	/
CC(C)c1ccc(/C=C2\SC(=O)N(CC(=O)NC3C=CS(=O)(=O)C3)C2=O)cc1 (stereo unspecified)	11	-9	16	37	-14	57*	53*	-7	Scp-1 Tm shift=-4
O=S(=O)(c1ccccc1)N(F)S(=O)(=O)c1ccccc1	-1	0	-2	-1	-3	-2	/	/
Cc1c(NC(=O)COc2cccc(Br)c2)c(=O)n(-c2ccccc2)n1C	-2	3	-1	1	1	1	/	/
O=C(N/N=C/c1ccc([N+](=O)[O-])o1)c1cc(-c2ccncc2)nc2ccccc12	3	-10	0	7	-8	29	/	/

Screens as filed in PubChem BioAssay.
